Active and inactive are the calls of the source. The rule behind the calls is not given here.
Experiments:
Rattus norvegicus [1] = test: Percentage blood pressure lowering in spontaneously hypertensive rats within 3 hr of intraperitoneal administration at 20 mg/kg; Not statistically significant; type: functional
Procedure, shortened: (§1)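 Male Wistar/Kyoto SHR, about 6 months old, 300–400 g, housed four per cage with chow and water ad libitum. Drug given ip as a suspension in saline with 2% Emulphor EL-620. Systolic pressure was measured indirectly, mostly with photoelectric sensors at 25 °C, and earlier by a modified Friedman–Freed method with 30–45 s warming at 32 °C. Reported value: maximum % lowering within 3 h, mean ± SE.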

Oryctolagus cuniculus [2] = test: Minimum effective dose level to give significant blood pressure lowering effect in normotensive rabbits after administering intravenously; type: functional; details: iv; for minimal effective dose: read-out: MED
Procedure, shortened: (§2)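 Conscious rabbits held in a stock. After 30 min, a 30-min control recording was taken, then drug was given into an ear vein and recording continued for 120 min. Mean arterial pressure (electrically damped) and heart rate were averaged at 10-min intervals over 120 min. The dose was adjusted to the minimum giving p < 0.05 lowering; in practice a ≥10 mmHg mean fall was significant. Vehicle: saline with 2% Emulphor EL-620.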

Rattus norvegicus [3] = test: Percentage blood pressure lowering in spontaneously hypertensive rats within 3 hr of intraperitoneal administration at 50 mg/kg; type: functional; procedure, shortened: as §1
Rattus norvegicus [4] = test: Percentage blood pressure lowering in spontaneously hypertensive rats within 3 hr of intraperitoneal administration at 5 mg/kg; type: functional; procedure, shortened: as §1
Rattus norvegicus [5] = test: Percentage blood pressure lowering in spontaneously hypertensive rats within 3 hr of intraperitoneal administration at 50 mg/kg; Not statistically significant; type: functional; procedure, shortened: as §1
Rattus norvegicus [6] = test: Percentage blood pressure lowering in spontaneously hypertensive rats within 3 hr of intraperitoneal administration at 0.5 mg/kg; type: functional; procedure, shortened: as §1
Oryctolagus cuniculus [7] = test: Mean blood pressure lowering in normotensive rabbits over 2 hr of intravenous administration at 0.125 mg/kg
Oryctolagus cuniculus [8] = test: Mean blood pressure lowering in normotensive rabbits over 2 h of intravenous administration at 0.008 mg/kg
Rattus norvegicus [9] = test: Percentage blood pressure lowering in spontaneously hypertensive rats within 3 hr of intraperitoneal administration at 20 mg/kg; type: functional; procedure, shortened: as §1
Rattus norvegicus [10] = test: Percentage blood pressure lowering in spontaneously hypertensive rats within 3 hr of intraperitoneal administration at 2 mg/kg; type: functional; procedure, shortened: as §1
Rattus norvegicus [11] = test: Percentage blood pressure lowering in spontaneously hypertensive rats within 3 hr of intraperitoneal administration at 10 mg/kg; type: functional; procedure, shortened: as §1
Oryctolagus cuniculus [12] = test: Minimum effective dose level to give significant blood pressure lowering effect in normotensive rabbits after administering intravenously; NA denotes not active at 2.5 mg/kg; type: functional, organism-based; set-up: dose 2.5 mg/kg; procedure, shortened: as §2
Rattus norvegicus [13] = test: Percentage blood pressure lowering in spontaneously hypertensive rats within 3 hr of intraperitoneal administration at 25 mg/kg; type: functional; procedure, shortened: as §1
Rattus norvegicus [14] = test: Percentage blood pressure lowering in spontaneously hypertensive rats within 3 hr of intraperitoneal administration at 1.0 mg/kg; type: functional; procedure, shortened: as §1

Row | Compound | minimal effective dose (Oryctolagus cuniculus [2]) [mg/kg] | BP decrease (Rattus norvegicus [3]) [%] | further results
1 | COc1cc2c(cc1OC)S(C)(=O)=NC(N1CCCN(C(=O)c3ccco3)CC1)=N2.Cl (configuration not stated) | 1.25 | – | BP decrease (Rattus norvegicus [1]): -1%
2 | CCS1(=O)=NC(N2CCN(C(=O)c3ccco3)CC2)=Nc2cc(OC)c(OC)cc21.Cl (configuration not stated) | 2.5 | 18.2 | –
3 | COc1cc2c(cc1OC)S(C)(=O)=NC(Nc1ccccc1)=N2.Cl (configuration not stated) | 1 | 19.9 | –
4 | COc1cc2c(cc1OC)S(C)(=O)=NC(N(C)C)=N2.Cl (configuration not stated) | 0.125 | 24.8 | –
5 | COc1cc2c(cc1OC)S(C)(=O)=NC(N1CCC(O)CC1)=N2.Cl (configuration not stated) | 0.625 | – | BP decrease (Rattus norvegicus [4]): 56.9%
6 | COc1cc2c(cc1OC)S(C)(=O)=NC(N1CCCCC1)=N2.Cl (configuration not stated) | 1.25 | – | BP decrease (Rattus norvegicus [5]): 17.1%
7 | COc1cc2c(cc1OC)S(C)(=O)=NC(NCc1ccccc1)=N2.Cl (configuration not stated) | 1.25 | 28.9 | –
8 | COc1cc2c(cc1OC)S(C)(=O)=NC(N1CCN(C(=O)c3ccco3)CC1)=N2.Cl (configuration not stated) | – | – | BP decrease (Rattus norvegicus [6]): 28.8%; BP decrease (Oryctolagus cuniculus [7]): 24.8 mmHg; BP decrease (Oryctolagus cuniculus [8]): 11.9 mmHg
9 | COc1cc2c(cc1OC)S(=O)(c1ccccc1)=NC(N1CCN(C(=O)c3ccco3)CC1)=N2.Cl (configuration not stated) | 1.25 | 26.1 | –
10 | COc1cc2c(cc1OC)S(C)(=O)=NC(N1CCC(O)(c3ccccc3)CC1)=N2.Cl (configuration not stated) | – | 21.4 | –
11 | COc1cc2c(cc1OC)S(C)(=O)=NC(N1CCC(OC(C)=O)CC1)=N2.Cl (configuration not stated) | 0.25 | – | BP decrease (Rattus norvegicus [9]): 43%
12 | CCOc1cc2c(cc1OCC)S(C)(=O)=NC(N1CCN(C(=O)c3ccco3)CC1)=N2.Cl (configuration not stated) | 2.5 | 16.4 | –
13 | COc1cc2c(cc1OC)S(C)(=O)=NC(N1CCN(C(=O)c3ccccc3)CC1)=N2.Cl (configuration not stated) | 0.312 | 25.5 | –
14 | COc1cc2c(cc1OC)S(C)(=O)=NC(N1CCC(C#N)(c3ccccc3)CC1)=N2.Cl (configuration not stated) | – | – | BP decrease (Rattus norvegicus [5]): 1.6%
15 | COc1cc2c(cc1OC)S(C)(=O)=NC(N1CCC(C(=O)c3ccccc3)CC1)=N2.Cl (configuration not stated) | – | – | BP decrease (Rattus norvegicus [10]): 25.8%
16 | COc1cc2nc(N3CCN(C(=O)c4ccco4)CC3)nc(N)c2cc1OC.Cl [PRAZOSIN HYDROCHLORIDE] | – | – | BP decrease (Rattus norvegicus [6]): 14.7%; MED (Oryctolagus cuniculus [2]): 0.025 mg/kg
17 | COc1cc2c(cc1OC)S(C)(=O)=NC(N1CCC(c3ccccc3)CC1)=N2.Cl (configuration not stated) | 0.16 | 30.2 | –
18 | COc1cc2c(cc1OC)S(C)(=O)=NC(N1CCNCC1)=N2.Cl.Cl (configuration not stated) | 10 | – | BP decrease (Rattus norvegicus [5]): 9.1%
19 | CNC1=Nc2cc(OC)c(OC)cc2S(C)(=O)=N1.Cl (configuration not stated) | 0.16 | – | BP decrease (Rattus norvegicus [5]): 11.3%
20 | COc1cc2c(cc1OC)S(C)(=O)=NC(N1CCN(Cc3ccccc3)CC1)=N2.Cl.Cl (configuration not stated) | 2.5 | 32.9 | –
21 | COc1cc2c(cc1OC)S(C)(=O)=NC(N1CCC(n3c(O)nc4ccccc43)CC1)=N2.Cl (configuration not stated) | 2.5 | 22.5 | –
22 | COc1cc2c(cc1OC)S(C)(=O)=NC(N1CCN(C)CC1)=N2.Cl.Cl (configuration not stated) | 5 | 19.7 | –
23 | COc1cc2c(cc1OC)S(C)(=O)=NC(N1CCC(C(O)c3ccccc3)CC1)=N2.Cl (configuration not stated) | 0.008 | – | BP decrease (Rattus norvegicus [11]): 40.9%
24 | COc1cc2c(cc1OC)S(=O)(C(C)C)=NC(N1CCN(C(=O)c3ccco3)CC1)=N2.Cl (configuration not stated) | – | 34.3 | –
25 | COc1cc2c(cc1OC)S(C)(=O)=NC(NC(C)C)=N2.Cl (configuration not stated) | 2.5 | 17.7 | –
26 | CS1(=O)=NC(N2CCN(C(=O)c3ccco3)CC2)=Nc2cc3c(cc21)OCO3.Cl (configuration not stated) | – | 18.2 | BP decrease (Oryctolagus cuniculus [12]): inactive
27 | COc1cc2c(cc1OC)S(C)(=O)=NC(N1CCN(c3ccccc3)CC1)=N2.Cl.Cl (configuration not stated) | 0.625 | – | BP decrease (Rattus norvegicus [13]): 30.8%
28 | COc1cc2c(c(OC)c1OC)S(C)(=O)=NC(N1CCN(C(=O)c3ccco3)CC1)=N2.Cl (configuration not stated) | 0.04 | 20.6 | –
29 | CCN(CC)C1=Nc2cc(OC)c(OC)cc2S(C)(=O)=N1.Cl (configuration not stated) | 0.04 | – | BP decrease (Rattus norvegicus [10]): 37.3%
30 | COc1cc2c(cc1OC)S(C)(=O)=NC(N1CCN(C(=O)c3nnc(SC)o3)CC1)=N2.Cl (configuration not stated) | 0.2 | – | BP decrease (Rattus norvegicus [14]): 14%

Reference: ChEMBL document CHEMBL1121468, “Synthesis and blood pressure lowering activity of 3-(substituted-amino)-1,2,4-benzothiadiazine 1-oxide derivatives” (1980)
